Mdm2 MdmX PPI: disrupts the human Mdm2-MdmX interaction; 3% of 330,000 active; inhibition, % at 8 µM; SaOS-2 split-luciferase Mdm2/MdmX complementation, luminescence; O15151+Q00987;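 active = inhibition of at least 50% at 8 µM in the primary screen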
Target sequence (O15151 whole entry, looked up): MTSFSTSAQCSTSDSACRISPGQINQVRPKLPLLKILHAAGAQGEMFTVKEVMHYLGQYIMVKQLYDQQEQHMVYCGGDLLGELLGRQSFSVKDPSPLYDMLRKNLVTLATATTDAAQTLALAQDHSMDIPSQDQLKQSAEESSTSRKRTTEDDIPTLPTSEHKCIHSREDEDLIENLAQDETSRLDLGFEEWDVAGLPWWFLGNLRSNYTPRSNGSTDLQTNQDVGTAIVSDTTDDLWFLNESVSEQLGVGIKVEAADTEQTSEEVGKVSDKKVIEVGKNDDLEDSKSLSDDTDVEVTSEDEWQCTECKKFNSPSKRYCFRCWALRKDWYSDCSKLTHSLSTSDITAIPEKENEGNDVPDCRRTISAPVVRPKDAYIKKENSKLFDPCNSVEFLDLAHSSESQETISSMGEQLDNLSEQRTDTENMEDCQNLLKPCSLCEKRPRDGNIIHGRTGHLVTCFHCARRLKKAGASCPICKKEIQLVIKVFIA
Target sequence (Q00987 whole entry, looked up): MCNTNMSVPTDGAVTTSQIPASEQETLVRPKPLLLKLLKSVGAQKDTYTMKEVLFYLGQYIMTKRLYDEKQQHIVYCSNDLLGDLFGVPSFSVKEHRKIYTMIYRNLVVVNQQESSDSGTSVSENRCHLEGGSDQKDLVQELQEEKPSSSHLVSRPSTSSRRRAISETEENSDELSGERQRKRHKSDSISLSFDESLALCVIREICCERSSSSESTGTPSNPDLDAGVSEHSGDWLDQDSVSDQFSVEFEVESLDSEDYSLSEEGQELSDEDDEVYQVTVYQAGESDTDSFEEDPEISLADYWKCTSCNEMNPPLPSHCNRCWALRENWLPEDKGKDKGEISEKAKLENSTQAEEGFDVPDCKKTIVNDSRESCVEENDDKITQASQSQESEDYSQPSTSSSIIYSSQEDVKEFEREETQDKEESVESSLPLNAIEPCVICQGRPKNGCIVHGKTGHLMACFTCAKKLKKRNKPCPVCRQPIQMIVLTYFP
SKKanGAS inh: blocks kanamycin growth of S. pyogenes SKKanGAS strain | inhibition, % at 7.5 µM | AID 1662 | BacTiter-Glo, 6 h | 1.3% of 300,000 active;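 active = mean replicate score, as percent of positive control median, at least 50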;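 note: strain carries kanamycin resistance gene driven by streptokinase promoter and grows in 40 µg/ml kanamycin; loss of luminescence reflects streptokinase promoter inhibition or plain growth inhibition; 0% = median of DMSO wells and 100% = positive control at its reference dose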
Beta apoptosis: beta cell apoptosis inhibition. 0.8% of 300,000 active. protection from apoptosis, % (no concentration beside the values). INS-1E cytokine-induced death, ATP luminescence, 48 h; percent of positive-control rescue, neutral wells zero;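 active = Every replicate reaches about 75%, or at least half do and their mean reaches it too, limit read from the data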;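 note: 0% = cytokine-treated negative control wells and 100% = positive control rescue; higher means more ATP so stronger rescue from cytokine killing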
CSC inhib: blocks cancer stem cells. AID 2717. cancer stem cell-like cells viability, luminescence. 1.1% of 300,000 active. inhibition, % at 7.5 µM; in the data active = inhibition above about 75%; tested in HMLE shEcad cells
T cruzi inh: blocks replication of Trypanosoma cruzi; T. cruzi beta-gal in NIH3T3, luminescence, 90 h; inhibition, % (test concentration not listed); 1.4% of 300,000 active;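 active = mean inhibition across valid replicates above about 55%, limit read from the data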;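 note: signal also drops with host cell toxicity which is not excluded here; 0% = plate median of DMSO wells and 100% = zero luminescence signal; higher percent means less beta-gal luminescence so fewer parasites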
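Test system: β-gal T. cruzi (Tulahuen C4) inside NIH/3T3 cells / Quantity: 5,000 cells/well / Measured by: luminescence from GalScreen with 0.05% NP40, read after 60 min / Medium: DMEM plus 2% FBS / Measure: parasite load inhibition, % / Reagent: Tulahuen C4 trypomastigotes, 5000/well / Schedule: co-culture of at least 90 h after 3 h attachment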
Calb FLC: C. albicans growth modulation with fluconazole; growth inhibition, % (test concentration not listed); C. albicans CaCi-2 (fluconazole-resistant clinical isolate) + fluconazole, Alamar Blue growth, 48 h; 0.57% of 300,000 active;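 active = growth inhibition above about 58% in most replicates, limit read from the data, passing the limit was not always enough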;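 note: all wells also contain fluconazole at 8 µg/ml as a sub-toxic cotreatment; 0% = median of DMSO wells and 100% = median of geldanamycin control wells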
An asterisk follows results filed as active; ? = inconclusive; nt = no result shown. An excerpt weighted towards active compounds, which were near 5.7% of everything screened.

SMILES	Mdm2 MdmX PPI	SKKanGAS inh	Beta apoptosis	CSC inhib	T cruzi inh	Calb FLC
Cc1ccccc1C(=O)NNC(=S)NC(=O)c1cccs1	19.2	68.6*	11.3	2.4	-12.2	13.4
NS(=O)(=O)c1ccc(-c2ccc(/C=C3\SC(=S)N(C4CCS(=O)(=O)C4)C3=O)o2)cc1 (stereo not given)	14.1	73.4*	-10.1	36.5	6.3	23.0
O=C(Nc1ccc(N2CCN(C(=O)c3cccs3)CC2)cc1)c1cccc(F)c1	15.4	-3.5	3.4	32.3	-3.1	0.4
COc1ccc(NC(=S)N/N=C2\CC(C)(C)Oc3ccc(OC)cc32)cc1	26.6	-3.6	5.3	6.3	15.4	8.7
Cc1ccccc1NC(=O)OCc1ccccc1	-10.7	10.5	nt	3.7	-15.8	2.0
Cc1ccc(/C=C/C(=O)NC(=S)Nc2ccc(S(=O)(=O)Nc3cc(C)on3)cc2)cc1	-21.4	52.4*	2.7	-7.6	-4.0	4.3
COC(=O)c1ccc(OCC(=O)NC2CCCCCC2)cc1	1.2	-8.3	5.7	11.9	-9.7	-17.2
O=C(Nc1ccc([N+](=O)[O-])cc1)c1cc2ccccc2nc1Cl	-10.9	5.8	18.9	0.5	29.8	3.7
COc1ccc2[nH]c(-c3cccc(F)c3)cc(=O)c2c1	49.1	1.6	19.8	76.0*	-9.7	4.5
CC(C)(C)c1ccc(C(=O)N2CCCC2c2cccs2)cc1 (stereo not given)	-2.3	1.6	-5.3	4.1	6.3	4.4
COc1ccc(OC)c(CN2CCN(C(=O)CNC(=O)c3ccc(C(C)(C)C)cc3)CC2)c1	6.2	nt	3.1	16.8	nt	nt
CCOC(=O)CSc1ccc(C(=O)N2CCN(C)CC2)cc1[N+](=O)[O-]	-1.1	2.6	4.5	-15.7	-7.1	102.0*
CN1CCN(c2nc(-c3ccccc3)cc(C(F)(F)F)n2)CC1	2.6	5.4	2.4	-9.1	26.7	-27.7
Nc1ccc(N2CCN(c3ccc(F)cc3)CC2)cc1	-2.0	1.2	13.6	7.2	23.3	102.6*
COc1ccc(C(=O)Nc2ccc(OCC(F)(F)C(F)F)c(C(F)(F)F)c2)cc1OC	23.9	13.0	10.7	92.3*	47.6	-0.1
CC1=C(CC(=O)c2ccccc2)C(=O)c2ccccc2C1=O	43.9	43.9	98.0*	-15.1	-4.9	-19.2
Cc1ccc(-n2nnnc2C(Cl)c2nnnn2-c2ccc(C)cc2)cc1	nt	-13.5	nt	nt	55.0*	96.0*
C(=N\Nc1nc2ccccc2[nH]1)/c1ccccn1	nt	25.4	nt	nt	68.7*	-3.0
Cc1ccc(NC(=O)N(Cc2ccco2)Cc2cc3cc(C)cc(C)c3nc2Cl)cc1	nt	8.2	nt	nt	55.8*	9.4
CCNc1nc(NC(C)C)nc(Nn2cnnc2)n1	22.1	-0.1	-5.2	-13.6	-1.0	-2.1
Cc1ccc(NC(=O)c2ccc(-n3cccn3)c([N+](=O)[O-])c2)cc1	-9.3	8.3	-7.3	-5.3	2.8	-16.4
CCN(CC(=O)NCc1ccc(Cl)cc1)C(=O)CSCC(=O)Nc1ccc(OC)cc1	14.1	19.2	2.8	-5.3	-7.3	3.9
COc1ccc(/C=C2\SC(=S)N(CCC(=O)N(CCO)Cc3ccccc3)C2=O)cc1OC	44.1	6.8	-15.1	6.3	64.5*	5.4
CN1C(C(=O)Nc2cccc(O)c2)=CC(c2ccco2)=NS1(=O)=O	-0.6	-4.6	0.5	14.7	3.9	-2.9
COc1ccc(/C=N/NC(=O)c2ccc(-c3ccccc3)cc2)cc1O	14.1	0.4	nt	-5.3	-18.1	82.9*
SMILES	Mdm2 MdmX PPI	SKKanGAS inh	Beta apoptosis	CSC inhib	T cruzi inh	Calb FLC
COc1cccc(C(=O)Nc2nc3ccccc3[nH]2)c1	-60.7	30.6	12.6	1.1	12.3	-10.1
Cc1cccc(N2CCN(Cc3ccc([N+](=O)[O-])o3)CC2)c1C	17.1	-9.4	-4.8	-5.3	57.8*	-7.8
N#Cc1ccccc1CSc1ccc(-c2nc3ccccc3[nH]2)cn1	-8.3	1.5	nt	nt	13.4	-17.3
O=C(CN1C(=O)NC2(CCCCCC2)C1=O)N1CCN(c2ccccc2)CC1	2.2	nt	-6.6	nt	nt	nt
CC(=O)N1N=C(c2ccccc2)OC1c1ccc([N+](=O)[O-])s1 (stereo not given)	4.7	-8.2	-10.0	-9.6	84.1*	-13.5
O=C(Nc1ncc([N+](=O)[O-])s1)c1cccs1	-55.2	7.7	52.0	33.1	-8.3	108.3*
COc1cc(/C=N/NC(=O)c2ccc(CN(C)S(=O)(=O)c3ccc(C)cc3)cc2)ccc1O	18.2	2.3	7.8	78.3*	2.3	0.2
Cc1nc2ccc(Br)cc2c2c1CC(CO)O2 (stereo not given)	0.4	-0.1	-6.4	-7.9	8.3	-0.1
Nc1nonc1C(=O)N/N=C/c1cc(Br)ccc1O	19.6	-6.2	13.4	10.1	1.0	101.0*
CC(Oc1cccc(Cl)c1)C(=O)Nc1cc(S(=O)(=O)N2CCOCC2)ccc1N1CCCCC1 (stereo not given)	42.1	36.1	110.4*	-3.1	46.8	-0.7
COc1ccc2[nH]c(=O)c(CN(C3CCCCC3)C(c3nnnn3Cc3ccco3)C(C)C)cc2c1 (stereo not given)	-12.5	19.2	0.6	5.6	19.4	-2.1
CCOC(=O)c1c(NC(=O)c2ccno2)c2cc([N+](=O)[O-])ccc2n1C	20.3	3.3	-3.2	-8.3	2.3	-3.9
Cc1ccc(/C=N/NC(=O)Cc2ccc(Cl)cc2)s1	-2.0	-8.4	-5.2	25.6	-10.6	3.1
Cc1cc2c(NC(=O)Nc3ccc(C(F)(F)F)cc3)cccc2nn1	35.5	13.1	12.7	-9.3	68.6*	6.5
CC(=O)N1CCN(c2nc(C)nc3sc4c(c23)CCC(C)C4)CC1 (stereo not given)	2.2	-5.3	4.7	-6.3	9.0	40.5
COc1cccc(-c2sc3ccc(OC)cc3c2-c2ccc(C(N)=O)cc2)c1	-0.7	nt	-5.0	-16.5	nt	nt
Cc1nn(C(C)C(=O)NC2C(=O)N3C(C(=O)O)=C(CSc4nnnn4C)CSC23)cc1Cl (stereo not given)	9.4	100.0*	-1.8	-3.8	-10.2	?
Cc1ccc(C#CC[N+](C)(C)CC#Cc2ccccc2)cc1	-9.8	14.4	11.3	-3.5	57.2*	-31.1
CC1CCc2c(sc(NC(=O)CSc3nc(N)cc(=O)[nH]3)c2C(N)=O)C1 (stereo not given)	17.1	nt	nt	nt	nt	nt
Cc1cc(C(=O)N2CCc3c([nH]c4ccccc34)C2c2cccc(Cl)c2)nn1C (stereo not given)	28.8	28.7	5.8	14.7	56.5*	30.4
O=c1[nH]c(CN2CCN(c3ccccn3)CC2)nc2c(Br)cc(Br)cc12	43.3	11.8	-12.4	81.0*	-9.0	14.1
Cc1c(C(=O)NCC2COc3ccccc3O2)oc2ccc(S(=O)(=O)N3CC(C)CC(C)C3)cc12 (stereo not given)	38.6	6.7	7.8	30.4	63.5*	-2.8
CCn1c(N2CCN(S(=O)(=O)c3ccc(Cl)cc3)CC2)nc2ccccc21	-5.5	-0.9	14.7	5.8	87.5*	-0.2
CCOC(=O)C1=C(C)NC(=S)N(C(C)=O)C1c1ccc(Cl)cc1 (stereo not given)	33.7	7.5	-0.1	9.3	22.1	-3.9
CCOC(=O)c1c(NC(=O)COC(=O)c2ccc([N+](=O)[O-])cc2)sc(C(=O)N(C)C)c1C	24.1	16.9	-0.7	-11.5	-10.5	7.6
COc1cc(C(C[N+](=O)[O-])c2c(N)n(C)c(=O)n(C)c2=O)ccc1O (stereo not given)	5.4	1.3	2.8	-1.8	-12.9	2.4
COc1ccc(NC(=O)Nc2ccc3c(c2)C(=O)N([C@H](C)CO)C[C@H](C)[C@@H](CN(C)C(=O)Nc2c(C)noc2C)O3)cc1	-3.9	nt	2.2	nt	nt	nt
N#Cc1nc(-c2ccccc2Cl)oc1N1CCN(C(=O)c2ccco2)CC1	9.3	69.1*	nt	-8.1	5.8	2.5
O=C(NCc1ccncc1)C(=O)NCC1OCCN1S(=O)(=O)c1ccc(F)cc1 (stereo not given)	12.3	6.8	4.3	4.6	5.5	0.4
